Reference: paper PMC7814958 (Nuclear medicine and biology, 2020)
Where “and” joins values, the source holds several entries; their conditions need not be identical. Equal values may be shown once. Blank lines part the entries; values can stand above or below the molecule they belong to.

What was measured:
ASCT-2 = molecular target: T1, ASCT-2 (Homo sapiens, UniProt Q15758); assay: Inhibition of [3H]-L-glutamine uptake in PC-3 cells; format: cell-based; conditions: 5 min, 37 °C, n=3
T1 sequence (Q15758 1-541): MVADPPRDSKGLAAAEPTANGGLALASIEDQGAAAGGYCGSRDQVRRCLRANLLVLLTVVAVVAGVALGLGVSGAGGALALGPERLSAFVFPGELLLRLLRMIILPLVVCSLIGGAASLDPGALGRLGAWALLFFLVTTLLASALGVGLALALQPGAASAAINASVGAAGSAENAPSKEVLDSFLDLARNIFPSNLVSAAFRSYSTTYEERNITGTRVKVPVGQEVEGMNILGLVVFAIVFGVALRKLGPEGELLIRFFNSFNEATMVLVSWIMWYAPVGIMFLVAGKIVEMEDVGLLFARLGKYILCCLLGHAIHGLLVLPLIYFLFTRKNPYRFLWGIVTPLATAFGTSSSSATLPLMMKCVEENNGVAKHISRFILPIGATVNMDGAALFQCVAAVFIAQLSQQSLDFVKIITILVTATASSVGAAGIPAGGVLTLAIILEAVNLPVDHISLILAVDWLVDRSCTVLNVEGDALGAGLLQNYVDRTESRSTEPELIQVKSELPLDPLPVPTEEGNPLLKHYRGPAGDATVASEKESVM
Summary of the method: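 PC-3 cells grown in RPMI with 10% FCS, 1% L-glutamine and pen/strep at 37 °C, 5% CO2, seeded at 175,000 cells/mL the day before. Washed twice in HEPES+ buffer (pH 7.4, 100 mM NaCl, 1 g/L BSA), then given [3H]-L-glutamine (111 kBq/mL) with unlabelled glutamine ± test compound. Stopped on ice with cold PBS+BSA, NaOH-lysed, scintillation-counted, BCA protein-corrected.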

ASCT-2 transporter [1] = molecular target: T2, ASCT-2 transporter (Homo sapiens, UniProt Q15758); assay: [3H]glutamine uptake concentration dependency; format: cell-based; conditions: for affinity towards the ASCT-2 transporter (in words): human PC-3 cell line
T2 sequence (Q15758 1-541): T1 sequence (Q15758 1-541)
Summary of the method: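 Human PC-3 cells kept in RPMI with 10% FCS, 1% L-glutamine and pen/strep, plated the prior day at 175,000 cells/mL. Washed twice in HEPES+ (pH 7.4), then 5 min at 37 °C with [3H]-L-glutamine (111 kBq/mL) over a 10–1200 μM glutamine stock series, ± unlabelled test compound. Ice-cold PBS+BSA stop, NaOH lysis, scintillation counting, BCA normalisation. Non-linear Michaelis-Menten fits; Ki from Km and Km,app at inhibitor concentration.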

ASCT-2 transporter [2] = molecular target: T3, ASCT-2 transporter (Rattus norvegicus, UniProt D3ZJ25); assay: [3H]glutamine uptake concentration dependency; format: cell-based; conditions: for affinity towards the ASCT-2 transporter (in words): rat F98 cell line
T3 sequence (D3ZJ25 1-555): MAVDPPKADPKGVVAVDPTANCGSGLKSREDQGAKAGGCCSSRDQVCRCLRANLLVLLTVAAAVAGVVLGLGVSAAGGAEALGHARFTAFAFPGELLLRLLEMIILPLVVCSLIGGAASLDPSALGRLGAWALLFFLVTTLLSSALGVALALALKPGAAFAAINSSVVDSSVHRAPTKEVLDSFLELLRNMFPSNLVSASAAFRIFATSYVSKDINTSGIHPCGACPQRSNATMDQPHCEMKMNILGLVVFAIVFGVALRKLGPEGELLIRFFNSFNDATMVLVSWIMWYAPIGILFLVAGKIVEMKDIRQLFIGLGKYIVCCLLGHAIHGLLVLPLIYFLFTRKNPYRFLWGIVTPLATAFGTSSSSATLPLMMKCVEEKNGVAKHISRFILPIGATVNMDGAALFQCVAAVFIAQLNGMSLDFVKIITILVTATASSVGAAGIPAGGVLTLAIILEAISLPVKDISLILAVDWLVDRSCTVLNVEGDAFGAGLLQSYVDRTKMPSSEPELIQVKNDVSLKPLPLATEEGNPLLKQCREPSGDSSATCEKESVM
Summary of the method: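 Rat F98 cells grown in DMEM with 10% FCS, 1% L-glutamine and pen/strep, seeded the day before at 125,000 cells/mL. After two HEPES+ washes (pH 7.4), cells took up [3H]-L-glutamine (111 kBq/mL) for 5 min at 37 °C. Glutamine stocks spanned 10–1200 μM, ± non-radioactive test compound. Stopped on ice, NaOH lysis, scintillation counting, BCA protein correction. Ki from Michaelis-Menten Km versus Km,app.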

[3] = system: SLC1A5 knock-out HEK-293 cell line; assay: Inhibition of [3H]glutamine uptake in ASCT-2 knock-out HEK-293 cell line; format: cell-based; conditions: 50 μM glutamine; 5 min, 37 °C; n=3
Summary of the method: (§1)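 Wild-type or CRISPR-Cas9 SLC1A5-knockout HEK-293 cells grown in DMEM (10% FCS, 1% L-glutamine), seeded at 175,000 cells/mL on poly-D-lysine-coated wells the day before. Washed in HEPES+ (pH 7.4), then given 50 μM [3H]-L-glutamine/glutamine ± test compound. Stopped with ice-cold PBS+BSA, washed, lysed in 0.1 M NaOH, scintillation-counted, BCA protein-normalized. Knockout checked by flow cytometry.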

[4] = system: ASCT-2 expressing wild-type HEK-293 cells; assay: Inhibition of [3H]glutamine uptake in wild-type HEK-293 cell line; format: cell-based; conditions: 50 μM glutamine; 5 min, 37 °C; n=3
Summary of the method: as §1

[5] = reported for glutamine; cited from earlier work
[6] = Biodistribution study in PC-3 inoculated mice; format: in vivo
Summary of the method: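 PC-3 flank xenografts in male Swiss nu/nu mice, prepared as for imaging. Seven weeks post-inoculation, 5.0 MBq radiotracer given i.v. via lateral tail vein. Mice killed by cervical dislocation at 20 and 60 min p.i. (n=3 each). Blood drawn by cardiac puncture; organs dissected, rinsed with water, weighed and counted. Results as %ID/g ± SD.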

[7] = In vitro stability in formulation; format: physicochemical; conditions: 37 °C; analytical HPLC; no degradation products found
Summary of the method: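 Radiolabelled test compound held in its formulation at 37 °C for 30, 70, 120 and 180 min after radiosynthesis. Formulation was HPLC eluate (ethanol/10 mM ammonium acetate), diluted with PBS for the biphenyl analogue. At each point 7 MBq was run on analytical C18 HPLC with radio and UV (205 nm) detection at 1.0 mL/min. Runs were isocratic, ethanol/10 mM ammonium acetate 10:90 or 30:70.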

PC-3 xenograft = assay: Dynamic microPET in PC-3 xenograft model; format: in vivo, mice
Summary of the method: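 Male Swiss nu/nu mice (n=5) received 5 × 10^6 PC-3 cells with Matrigel in the right flank at 8 weeks and the left flank a week later; scanned seven weeks post-inoculation. Fasted ≥6 h, isoflurane anaesthesia, 18.5 MBq i.v. via tail vein. 1-h dynamic PET (1-min frames to 25 min, then 5-min), then CT. Manual tumor and leg-muscle ROIs; SUV decay- and syringe-corrected.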

LogD7.4 determination = format: physicochemical; conditions: n=3
Summary of the method: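 1 MBq radiolabelled test compound added to PBS/n-octanol (1:1, V:V), vortexed and spun 10 min at 1100 g. Aliquots of each layer counted in a NaI(Tl) scintillation counter. LogD7.4 taken as log of octanol/PBS count ratio; n=3.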

[8] = Swiss nu/nu male mice, PC-3, i.v., 20 min, n=3
[9] = Swiss nu/nu male mice, PC-3, i.v., 60 min, n=3

relative uptake of [3H]-L-glutamine in presence of inhibitor compared to basal uptake (ASCT-2): 92 ± 1%
Ki (ASCT-2 transporter [1]): 604 µM
affinity towards the ASCT-2 transporter (in words) (ASCT-2 transporter [1]): low affinity
Ki (ASCT-2 transporter [2]): 1420 µM
affinity towards the ASCT-2 transporter (in words) (ASCT-2 transporter [2]): low affinity
SMILES: N[C@@H](CCC(=O)Nc1ccc(-c2ccc(F)cc2)cc1)C(=O)O [FBPG, N5-(4’-fluoro-[1,1’-biphenyl]-4-yl)glutamine]
relative uptake of [3H]glutamine in presence of inhibitor compared to basal uptake, ASCT-2 KO HEK-293 [3]: 58 ± 9%
relative uptake of [3H]glutamine in presence of inhibitor compared to basal uptake, Wild-type HEK-293 [4]: 95 ± 6%

SMILES: NC(=O)CC[C@H](N)C(=O)O [glutamine]
logD7.4 [5]: −3.64

SMILES: N[C@@H](CCC(=O)Nc1ccc(-c2ccc([18F])cc2)cc1)C(=O)O [[^18F]FBPG, [^18F]fluorobiphenylglutamine]
bone uptake as indication of defluorination (in words) ([6]; PC-3 inoculated mice): No enhanced uptake in the bone
Bladder uptake %ID/g 20 min post-injection [6, 8]: 1.33 ± 0.77 %ID/g
Blood uptake %ID/g 20 min post-injection [6, 8]: 5.49 ± 0.74 %ID/g
Bone uptake %ID/g 20 min post-injection [6, 8]: 0.95 ± 0.20 %ID/g
Brain uptake %ID/g 20 min post-injection [6, 8]: 0.67 ± 0.13 %ID/g
Fat uptake %ID/g 20 min post-injection [6, 8]: 0.92 ± 0.26 %ID/g
Heart uptake %ID/g 20 min post-injection [6, 8]: 2.03 ± 0.47 %ID/g
Kidney uptake %ID/g 20 min post-injection [6, 8]: 11.52 ± 3.91 %ID/g
Large intestine uptake %ID/g 20 min post-injection [6, 8]: 0.39 ± 0.14 %ID/g
Liver uptake %ID/g 20 min post-injection [6, 8]: 7.43 ± 1.80 %ID/g
Lung uptake %ID/g 20 min post-injection [6, 8]: 5.03 ± 1.14 %ID/g
Muscle uptake %ID/g 20 min post-injection [6, 8]: 0.45 ± 0.09 %ID/g
Prostate uptake %ID/g 20 min post-injection [6, 8]: 2.13 ± 1.90 %ID/g
Skin uptake %ID/g 20 min post-injection [6, 8]: 0.79 ± 0.10 %ID/g
Small intestine uptake %ID/g 20 min post-injection [6, 8]: 5.77 ± 5.82 %ID/g
Spleen uptake %ID/g 20 min post-injection [6, 8]: 3.11 ± 0.28 %ID/g
Stomach uptake %ID/g 20 min post-injection [6, 8]: 2.89 ± 1.72 %ID/g
Tumor uptake %ID/g 20 min post-injection [6, 8]: 0.46 ± 0.09 %ID/g
Bladder uptake %ID/g 60 min post-injection [6, 9]: 2.54 ± 1.47 %ID/g
Blood uptake %ID/g 60 min post-injection [6, 9]: 4.24 ± 0.85 %ID/g
Bone uptake %ID/g 60 min post-injection [6, 9]: 0.67 ± 0.14 %ID/g
Brain uptake %ID/g 60 min post-injection [6, 9]: 0.38 ± 0.03 %ID/g
Fat uptake %ID/g 60 min post-injection [6, 9]: 1.21 ± 1.05 %ID/g
Heart uptake %ID/g 60 min post-injection [6, 9]: 1.50 ± 0.52 %ID/g
Kidney uptake %ID/g 60 min post-injection [6, 9]: 14.46 ± 1.71 %ID/g
Large intestine uptake %ID/g 60 min post-injection [6, 9]: 0.53 ± 0.07 %ID/g
Liver uptake %ID/g 60 min post-injection [6, 9]: 4.44 ± 0.83 %ID/g
Lung uptake %ID/g 60 min post-injection [6, 9]: 3.75 ± 0.43 %ID/g
Muscle uptake %ID/g 60 min post-injection [6, 9]: 0.48 ± 0.28 %ID/g
Prostate uptake %ID/g 60 min post-injection [6, 9]: 2.60 ± 1.12 %ID/g
Skin uptake %ID/g 60 min post-injection [6, 9]: 0.57 ± 0.10 %ID/g
Small intestine uptake %ID/g 60 min post-injection [6, 9]: 19.10 ± 4.83 %ID/g
Spleen uptake %ID/g 60 min post-injection [6, 9]: 2.07 ± 0.26 %ID/g
Stomach uptake %ID/g 60 min post-injection [6, 9]: 0.85 ± 0.01 %ID/g
Tumor uptake %ID/g 60 min post-injection [6, 9]: 0.42 ± 0.09 %ID/g
stability in formulation [7]: at least 3 hours
T/Mmean (mean tumor-to-muscle ratio) (PC-3 xenograft; PC-3 xenograft mice, 18.5 MBq i.v., leg muscle as reference): 1.20 ± 0.15
SUVmean (mean standardized uptake value) (PC-3 xenograft; PC-3 xenograft mice, 18.5 MBq i.v., tumor ROI): 0.17 ± 0.04
tumor uptake on PET (in words) (PC-3 xenograft; mice bearing PC-3 xenografts): very low uptake
logD7.4 (octanol/PBS ratio at pH 7.4) (LogD7.4 determination): 1.11 ± 0.01 and 1.11

relative uptake of [3H]-L-glutamine in presence of inhibitor compared to basal uptake (ASCT-2): 94 ± 9%
Ki (ASCT-2 transporter [1]): 234 µM
affinity towards the ASCT-2 transporter (in words) (ASCT-2 transporter [1]): moderate affinity
Ki (ASCT-2 transporter [2]): 850 µM
affinity towards the ASCT-2 transporter (in words) (ASCT-2 transporter [2]): low affinity
SMILES: N[C@@H](CCC(=O)Nc1ccc(F)cc1)C(=O)O [FPG, N5-(4-fluorophenyl)glutamine]
relative uptake of [3H]glutamine in presence of inhibitor compared to basal uptake, ASCT-2 KO HEK-293 [3]: 60 ± 7%
relative uptake of [3H]glutamine in presence of inhibitor compared to basal uptake, Wild-type HEK-293 [4]: 96 ± 7%
